Measured values as given in ChEMBL document CHEMBL1157743, “Mitotic arrest induced by a novel family of DNA topoisomerase II inhibitors” (J Med Chem, 2010).
The source made the active and inactive calls. The calls are words filed in the database; no cut-off is given here.

Tests used:
[1] = tested on: HBL-100; assay: Antiproliferative activity against human HBL100 cells after 48 hrs by SRB assay; type: functional; details: HBL-100, 48 h
Procedure, shortened: (§1)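 Human solid tumor lines and three immortalized nontumor lines in culture, exposed to the test agent. Read-out is growth inhibition, reported as GI50 (μM).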

[2] = tested on: SW1573; assay: Antiproliferative activity against human SW1573 cells after 48 hrs by SRB assay; type: functional; details: SW1573, 48 h; procedure, shortened: as §1
[3] = tested on: WiDr; assay: Induction of apoptosis in human WiDr cells assessed as early apoptotic cells at 8 uM after 24 hrs by annexin V/Pi staining technique; type: functional
[4] = target: DNA topoisomerase 2-alpha (Homo sapiens) (UniProt P11388); assay: Inhibition of human topoisomerase 2 alpha assessed as inhibition of decatenation of KDNA at 100 uM after 30 to 60 mins by gel electrophoresis with ethidium bromide relative to control
Procedure, shortened: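 Decatenation assay: purified TOP2 incubated with kinetoplast DNA. Released minicircles (nicked, supercoiled and relaxed forms) resolved by agarose gel electrophoresis. Compared with lanes without enzyme and with enzyme alone, plus reference TOP2 inhibitors.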

[5] = tested on: HBL-100; assay: Induction of apoptosis in human HBL100 cells assessed as early apoptotic cells at 2 uM after 24 hrs by annexin V/Pi staining technique; type: functional
[6] = tested on: HeLa; assay: Induction of apoptosis in human HeLa cells assessed as late apoptotic cells at 6 uM after 24 hrs by annexin V/Pi staining technique; type: functional
[7] = target: DNA topoisomerase 2-alpha (Homo sapiens) (UniProt P11388); assay: Inhibition of human topoisomerase 2 alpha assessed as inhibition of formation of Lin form of plasmid pHOT1 at 100 uM after 30 to 60 mins by gel electrophoresis inthe presence of exsess of ethidium bromide relative to control
Procedure, shortened: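 Cleavage-complex assay: purified TOP2 incubated with plasmid pHOT1. Agarose gel electrophoresis detects the linear (Lin) DNA form produced by trapped enzyme-cut intermediates.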

[8] = tested on: HBL-100; assay: Cell cycle arrest in human HBL100 cells assessed as accumulation of cells in G2/M phase after 24 hrs by flow cytometry; type: functional, cell-based
Procedure, shortened: (§2)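 Flow cytometry of DNA content, giving the G0/G1, S, G2/M and sub-G1 fractions. Cells treated for 24 h at three doses alongside untreated controls. Values are means of at least two experiments.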

[9] = tested on: HBL-100; assay: Induction of apoptosis in human HBL100 cells assessed as late apoptotic cells at 4 uM after 24 hrs by annexin V/Pi staining technique; type: functional
[10] = tested on: hTERT-HPNE (Homo sapiens); assay: Antiproliferative activity against hTERT-HPNE cells after 48 hrs by SRB assay
[11] = tested on: WiDr; assay: Cell cycle arrest in human WiDr cells assessed as accumulation of cells in G2/M phase after 24 hrs by flow cytometry; type: functional, cell-based; procedure, shortened: as §2
[12] = tested on: HeLa; assay: Induction of apoptosis in human HeLa cells assessed as late apoptotic cells at 8 uM after 24 hrs by annexin V/Pi staining technique; type: functional
[13] = tested on: HeLa; assay: Induction of apoptosis in human HeLa cells assessed as early apoptotic cells at 8 uM after 24 hrs by annexin V/Pi staining technique; type: functional
[14] = tested on: HeLa; assay: Cell cycle arrest in human HeLa cells assessed as accumulation of cells in G2/M phase after 24 hrs by flow cytometry; type: functional, cell-based; procedure, shortened: as §2
[15] = target: DNA topoisomerase 2-alpha (Homo sapiens) (UniProt P11388); assay: Inhibition of human topoisomerase 2 alpha assessed as inhibition of relaxation of Rel plasmid pHOT1 at 100 uM after 30 to 60 mins by gel electrophoresis relative to control
Procedure, shortened: (§3)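 Purified TOP2 incubated with negatively supercoiled plasmid pHOT1. Supercoiled, nicked and relaxed topoisomers separated by agarose gel electrophoresis. Compared with lanes without enzyme and with enzyme alone.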

[16] = tested on: WiDr; assay: Antiproliferative activity against human WiDr cells after 48 hrs by SRB assay; type: functional; procedure, shortened: as §1
[17] = tested on: T47D; assay: Induction of apoptosis in human T47D cells assessed as late apoptotic cells at 6 uM after 24 hrs by annexin V/Pi staining technique; type: functional
[18] = tested on: HBL-100; assay: Induction of apoptosis in human HBL100 cells assessed as late apoptotic cells at 2 uM after 24 hrs by annexin V/Pi staining technique; type: functional
[19] = tested on: HeLa; assay: Induction of DNA damage in human HeLa cells assessed as phosphorylation of H2AX at 7.5 uM after 24 hrs by immunoblotting; type: functional, cell-based
Procedure, shortened: (§4)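 HeLa cells exposed at 7.5 μM, sampled at 3, 6, 12 and 24 h. Protein extracts probed by Western blot for phospho-Chk2, phospho-H2AX and cyclin B1. Phospho-histone H3 Ser10 detected with a phospho-specific antibody. Includes a positive-control lane.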

[20] = tested on: T47D; assay: Induction of apoptosis in human T47D cells assessed as early apoptotic cells at 8 uM after 24 hrs by annexin V/Pi staining technique; type: functional
[21] = tested on: T47D; assay: Antiproliferative activity against human T47D cells after 48 hrs by SRB assay; type: functional; procedure, shortened: as §1
[22] = Antiproliferative activity against human HS27 cells after 48 hrs by SRB assay; type: cell-based; procedure, shortened: as §1
[23] = tested on: HeLa; assay: Induction of DNA damage in human HeLa cells assessed as phosphorylation of ChK2 at 7.5 uM after 24 hrs by immunoblotting; type: functional, cell-based; procedure, shortened: as §4
[24] = tested on: HeLa; assay: Induction of DNA damage in human HeLa cells assessed as expression of cyclin B1 uM after 24 hrs by immunoblotting; type: functional, cell-based; procedure, shortened: as §4
[25] = tested on: SW1573; assay: Cell cycle arrest in human SW1573 cells assessed as accumulation of cells in G2/M phase after 24 hrs by flow cytometry; type: functional, cell-based; procedure, shortened: as §2
[26] = tested on: T47D; assay: Cell cycle arrest in human T47D cells assessed as accumulation of cells in G2/M phase after 24 hrs by flow cytometry; type: functional, cell-based; procedure, shortened: as §2
[27] = tested on: HBL-100; assay: Induction of apoptosis in human HBL100 cells assessed as early apoptotic cells at 4 uM after 24 hrs by annexin V/Pi staining technique; type: functional
[28] = tested on: HeLa; assay: Induction of apoptosis in human HeLa cells assessed as early apoptotic cells at 6 uM after 24 hrs by annexin V/Pi staining technique; type: functional
[29] = tested on: T47D; assay: Induction of apoptosis in human T47D cells assessed as early apoptotic cells at 6 uM after 24 hrs by annexin V/Pi staining technique; type: functional
[30] = target: DNA topoisomerase 2-alpha (Homo sapiens) (UniProt P11388); assay: Inhibition of human topoisomerase 2 alpha assessed as inhibition of relaxation of SC plasmid pHOT1 at 100 uM after 30 to 60 mins by gel electrophoresis relative to control; procedure, shortened: as §3
[31] = tested on: T47D; assay: Induction of apoptosis in human T47D cells assessed as late apoptotic cells at 8 uM after 24 hrs by annexin V/Pi staining technique; type: functional
[32] = tested on: WiDr; assay: Induction of apoptosis in human WiDr cells assessed as late apoptotic cells at 6 uM after 24 hrs by annexin V/Pi staining technique; type: functional
[33] = tested on: HeLa; assay: Antiproliferative activity against human HeLa cells after 48 hrs by SRB assay; type: functional; procedure, shortened: as §1
[34] = target: DNA topoisomerase 2-alpha (Homo sapiens) (UniProt P11388); assay: Inhibition of human topoisomerase 2 alpha assessed as inhibition of relaxation of NcK plasmid pHOT1 at 100 uM after 30 to 60 mins by gel electrophoresis relative to control; procedure, shortened: as §3
[35] = Antiproliferative activity against human MCF10A cells after 48 hrs by SRB assay; type: cell-based, MCF-10A; procedure, shortened: as §1
[36] = tested on: WiDr; assay: Induction of apoptosis in human WiDr cells assessed as late apoptotic cells at 8 uM after 24 hrs by annexin V/Pi staining technique; type: functional
[37] = tested on: WiDr; assay: Induction of apoptosis in human WiDr cells assessed as early apoptotic cells at 6 uM after 24 hrs by annexin V/Pi staining technique; type: functional

Sequence of DNA topoisomerase 2-alpha (Homo sapiens) (P11388 whole entry): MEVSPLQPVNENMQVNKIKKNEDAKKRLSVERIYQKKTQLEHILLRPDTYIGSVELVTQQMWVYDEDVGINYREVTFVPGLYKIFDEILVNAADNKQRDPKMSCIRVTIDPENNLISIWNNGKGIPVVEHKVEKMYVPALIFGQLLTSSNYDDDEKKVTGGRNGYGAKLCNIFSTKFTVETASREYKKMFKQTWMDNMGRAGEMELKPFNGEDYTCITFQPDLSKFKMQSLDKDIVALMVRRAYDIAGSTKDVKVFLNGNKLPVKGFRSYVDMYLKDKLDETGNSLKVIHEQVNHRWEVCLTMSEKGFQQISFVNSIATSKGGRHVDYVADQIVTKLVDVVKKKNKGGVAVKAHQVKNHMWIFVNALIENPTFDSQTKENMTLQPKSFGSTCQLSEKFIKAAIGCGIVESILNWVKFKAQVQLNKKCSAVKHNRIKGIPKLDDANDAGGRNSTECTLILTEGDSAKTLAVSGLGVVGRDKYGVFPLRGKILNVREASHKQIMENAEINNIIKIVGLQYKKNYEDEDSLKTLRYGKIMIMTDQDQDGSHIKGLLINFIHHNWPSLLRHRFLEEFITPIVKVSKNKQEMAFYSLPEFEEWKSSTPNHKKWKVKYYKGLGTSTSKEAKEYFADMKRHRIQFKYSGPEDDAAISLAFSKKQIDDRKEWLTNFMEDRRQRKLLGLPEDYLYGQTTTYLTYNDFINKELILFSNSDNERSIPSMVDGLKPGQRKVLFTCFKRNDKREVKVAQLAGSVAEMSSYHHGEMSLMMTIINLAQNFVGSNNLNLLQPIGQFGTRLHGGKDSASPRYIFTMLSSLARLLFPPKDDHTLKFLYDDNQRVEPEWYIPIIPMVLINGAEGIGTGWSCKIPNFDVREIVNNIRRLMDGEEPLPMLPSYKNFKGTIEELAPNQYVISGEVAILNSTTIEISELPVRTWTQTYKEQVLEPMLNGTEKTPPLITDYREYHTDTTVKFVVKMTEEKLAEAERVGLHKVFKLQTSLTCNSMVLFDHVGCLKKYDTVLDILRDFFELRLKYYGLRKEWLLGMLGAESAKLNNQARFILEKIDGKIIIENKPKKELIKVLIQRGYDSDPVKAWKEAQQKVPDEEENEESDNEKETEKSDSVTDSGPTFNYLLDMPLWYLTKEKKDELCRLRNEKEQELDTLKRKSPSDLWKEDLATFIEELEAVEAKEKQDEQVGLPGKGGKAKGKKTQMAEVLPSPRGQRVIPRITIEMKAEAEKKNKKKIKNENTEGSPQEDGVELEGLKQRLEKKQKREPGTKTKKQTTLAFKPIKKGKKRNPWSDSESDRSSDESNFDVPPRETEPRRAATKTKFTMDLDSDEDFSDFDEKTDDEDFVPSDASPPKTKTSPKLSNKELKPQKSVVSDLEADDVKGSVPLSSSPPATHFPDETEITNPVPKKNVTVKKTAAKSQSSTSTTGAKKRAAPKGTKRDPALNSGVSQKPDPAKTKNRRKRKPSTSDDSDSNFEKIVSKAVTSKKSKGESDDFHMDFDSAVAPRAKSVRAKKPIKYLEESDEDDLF

CC(C)C(C#CC(=O)OC(C)(C)C)O/C=C/C(=O)OC(C)(C)C (centres undefined)
GI50 [1]: 3 µM | GI50 [2]: 4.8 µM

CC1CCC(C(C)C)C(OC(=O)C#CC(O/C=C/C(=O)OC2CC(C)CCC2C(C)C)C(C)C)C1 (centres undefined)
GI50 [1]: > 100 µM | GI50 [2]: > 100 µM

COC(=O)C#CC(O/C=C/C(=O)OC)C1CCCCC1 (centres undefined)
GI50 [1]: 2.5 µM | GI50 [2]: 2.1 µM

CCCCCC(C#CC(=O)OC)O/C=C/C(=O)OC (centres undefined)
GI50 [1]: 1.9 µM | GI50 [2]: 1.7 µM

CCCCCCC(C#CC(=O)O)O/C=C/C(=O)OC (centres undefined)
GI50 [1]: > 100 µM | GI50 [2]: > 100 µM

CCOC(=O)C#CC(C[C@@H](C)CCC=C(C)C)O/C=C/C(=O)OCC (some centres undefined)
GI50 [1]: 2.6 µM | GI50 [2]: 2.6 µM

CCCC(C#CC(=O)OC)O/C=C/C(=O)OC (centres undefined)
GI50 [1]: 0.27 µM | GI50 [2]: 0.32 µM

C#CCO/C=C/C(=O)OC
GI50 [1]: > 100 µM | GI50 [2]: > 100 µM

Cc1ccc(S(=O)(=O)C#CC(O/C=C/S(=O)(=O)c2ccc(C)cc2)C(C)C)cc1 (centres undefined)
GI50 [1]: 3.8 µM | GI50 [2]: 3.2 µM

COC(=O)C#CC(O/C=C/C(=O)OC)C(C)C (centres undefined)
GI50 [1]: 0.45 µM | GI50 [2]: 0.75 µM

CCOC(=O)C#CC(O/C=C/C(=O)OC)C(C)C (centres undefined)
GI50 [1]: 0.88 µM | GI50 [2]: 0.96 µM

CCOC(=O)C#CCO/C=C/C(=O)OC
GI50 [1]: 2.4 µM | GI50 [2]: 1.8 µM

COC(=O)C#CC(CCc1ccccc1)O/C=C/C(=O)OC (centres undefined)
GI50 [1]: 2.6 µM | GI50 [2]: 2.6 µM

COC(=O)C#CC(CC(C)C)O/C=C/C(=O)OC (centres undefined)
GI50 [1]: 0.33 µM | GI50 [2]: 0.38 µM

CCOC(=O)C#CC(O/C=C/C(=O)OCC)C(C)C (centres undefined)
GI50 [1]: 3 µM | GI50 [2]: 2.8 µM

CCCCC(C#CC(=O)OC)O/C=C/C(=O)OC (centres undefined)
Activity [3]: 11% | Activity [4]: Active | Activity [5]: 6.7% | Activity [6]: 9% | Activity [7]: inactive | Activity [8]: Dose-dependent effect | Activity [9]: 12% | GI50 at 48 h [10]: 1.3 µM | Activity [11]: Dose-dependent effect | Activity [12]: 11% | Activity [13]: 10% | Activity [14]: Dose-dependent effect | Activity [15]: Active | GI50 [16]: 3.1 µM | Activity [17]: 24% | Activity [18]: 12% | Activity [19]: inactive | Activity [20]: 11% | GI50 [21]: 3.8 µM | GI50 at 48 h [22]: 1.9 µM | Activity [23]: inactive | Activity [24]: inactive | GI50 [1]: 0.25 µM | Activity [25]: Dose-dependent effect | GI50 [2]: 0.24 µM | Activity [26]: Dose-dependent effect | Activity [27]: 5.3% | Activity [28]: 8.7% | Activity [29]: 12% | Activity [30]: Active | Activity [31]: 19% | Activity [32]: 21% | GI50 [33]: 2.8 µM | Activity [34]: Active | GI50 at 48 h [35]: 34 µM | Activity [36]: 28% | Activity [37]: 12%

CCCCCCC(C#CC(=O)OC)O/C=C/C(=O)OC (centres undefined)
GI50 [1]: 2.5 µM | GI50 [2]: 3.3 µM

COC(=O)/C=C/OC(C#CC(=O)O)C(C)(C)C (centres undefined)
GI50 [1]: > 100 µM | GI50 [2]: > 100 µM

C#CC(O/C=C/C(=O)OC)c1ccccc1 (centres undefined)
GI50 [1]: 26 µM | GI50 [2]: 31 µM

COC(=O)C#CC(C[C@@H](C)CCC=C(C)C)O/C=C/C(=O)OC (some centres undefined)
GI50 [1]: 3.1 µM | GI50 [2]: 2.2 µM

CCCCCCCCCCC(C#CC(=O)OC)O/C=C/C(=O)OC (centres undefined)
GI50 [1]: 2.2 µM | GI50 [2]: 2 µM

COC(=O)C#CC(O/C=C/C(=O)OC)C1CC1 (centres undefined)
GI50 [1]: 0.25 µM | GI50 [2]: 1.8 µM

CCC(C#CC(=O)OC)O/C=C/C(=O)OC (centres undefined)
GI50 [1]: 0.32 µM | GI50 [2]: 0.54 µM

COC(=O)C#CC(O/C=C/C(=O)OC)C(C)c1ccccc1 (centres undefined)
GI50 [1]: 0.49 µM | GI50 [2]: 1.2 µM

CCC(C)C(C#CC(=O)OC)O/C=C/C(=O)OC (centres undefined)
GI50 [1]: 0.34 µM | GI50 [2]: 0.91 µM

COC(=O)C#CC(O/C=C/C(=O)OC)C(C)(C)C (centres undefined)
GI50 [1]: 1.8 µM | GI50 [2]: 3 µM

COC(=O)C#CC(C)O/C=C/C(=O)OC (centres undefined)
GI50 [1]: 0.3 µM | GI50 [2]: 1.7 µM
